Only some compounds are listed: those with a hit (about 2% of all), similar ones and a draw of the others.
HIF activator = HIF pathway transcriptional activation; U2OS HRE-luciferase reporter, luminescence; normalized: DMSO 0%, desferrioxamine 100%; activation, % at 7.5 µM (by protocol); 300,000 tested, 0.32% active; AID 1910;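 active = mean activation of at least 10% of the iron chelator positive control signal, with at least half of replicates also reaching 10%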
T cruzi inh = T. cruzi replication inhibition | inhibition, % (test concentration not listed) | T. cruzi beta-gal in NIH3T3, luminescence, 90 h | 300,000 tested, 1.4% active;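 active = mean inhibition across valid replicates above about 55%, limit read from the data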;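 also: signal also drops with host cell toxicity which is not excluded here; 0% = plate median of DMSO wells and 100% = zero luminescence signal; higher percent means less beta-gal luminescence so fewer parasites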
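System: mouse NIH/3T3 fibroblasts infected with β-gal-expressing T. cruzi Tulahuen C4 / Input: NIH/3T3 cells, 5,000 per well / Buffer or medium: Low-serum DMEM with 2% FBS / Probe or stimulus: 5000 reporter trypomastigotes per well / Schedule: ≥90 h infection period, 3 h prior cell attachment / Measured by: GalScreen luminescence, 60 min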
ARNT-TACC3 inh = disruptors of human ARNT/TACC3 interaction | Q9Y6A5 | AlphaScreen His-ARNT PAS-B/GST-TACC3 binding, luminescence; TACC3 fragment carries E629A point mutation | inhibition, % at 9.99 µM | 390,000 tested, 0.66% active | AID 623870;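 active = mean inhibition of replicates at least 50% and at least half of replicates each reaching 50%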;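 also: 0% = complete ARNT plus TACC3 wells and 100% = ARNT alone without TACC3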
AI-2 QS mod = modulates the Vibrio harveyi AI-2 quorum sensing system; 300,000 tested, 0.4% active; Vibrio harveyi JMH597 AI-2 luminescence/OD600 ratio, 9 h; stronger effect = lower value; strain lacks LuxN and CqsS sensors; 0 = neutral-control median; activity change, % at 7.5 µM; AID 2094; in the data active = activity change below about -75%, passing the limit was not always enough;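 also: luminescence divided by OD600 gain over 9 h not by final OD600 alone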
JMH597 growth = retest: blocks Vibrio harveyi JMH597 growth; 750 tested, 1% active; growth inhibition, % at 7.5 µM; shares compounds with AI-2 QS mod; OD600 absorbance, 9 h; lacks LuxN and CqsS sensors; AID 2726;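 active = every replicate shows growth inhibition above 50%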
BB721 const-QS lum = retest counter-screen: luminescence loss in constitutive-on quorum sensing strain BB721. shares compounds with AI-2 QS mod. 750 tested, 95% active. Vibrio harveyi BB721 luminescence, 9 h. AID 2727. inhibition, % at 7.5 µM;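 active = inhibition above about 80% in every replicate, not just on average, limit read from the data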
BB721 growth rt = retest Vibrio harveyi BB721 growth inhibition | shares compounds with AI-2 QS mod | OD600 absorbance, 9 h | growth inhibition, % at 7.5 µM | 750 tested, 3% active | AID 2728;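 active = every replicate shows growth inhibition above 50%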
JMH597 AI-2 mod = Vibrio harveyi AI-2 signaling luminescence modulation – JMH597 strain, confirmation. shares compounds with AI-2 QS mod. 750 tested, 97% active. inhibition, % at 7.5 µM. Vibrio harveyi JMH597 AI-2 quorum sensing luminescence, 9 h; luxN and CqsS knockout, AI-2 only;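 active = every replicate shows more than 75% inhibition of signal versus neutral control wells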
ARNT Alpha ctr = interferes with AlphaScreen signal, flagging false ARNT-TACC3 hits. shares compounds with ARNT-TACC3 inh. His-ARNT PASB-GST AlphaScreen artifact counter-screen, luminescence. AC50, µM (top dose mostly 68 µM), without a hit: top-dose activity change, negative = signal decrease. 1,200 tested, 50% active;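 active = every separate test run was called active for a drop in luminescence, with AC50 within twice the top valid dose, actives reach about 71 µM in these data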
Numbers without * were called inactive; nt = no result given; + = active, no number.

SMILES	HIF activator	T cruzi inh	ARNT-TACC3 inh	AI-2 QS mod	ARNT Alpha ctr	others
CCc1ccc(NC(=O)CN2CC(c3ccccc3)CC2=O)cc1 (stereo unspecified)	-1	-3	-4	-81*	nt	JMH597 growth=21;BB721 const-QS lum=88*;BB721 growth rt=10;JMH597 AI-2 mod=92*
COc1ccc(C#Cc2ccc([C@@H]3[C@@H](CO)N4CCCCN(C(=O)Cc5ccncc5)C[C@@H]34)cc2)cc1	nt	nt	25	nt	nt
COc1ccc(-c2cc(=NCCC(=O)O)c3cc(C)ccc3o2)cc1	4	-4	30*	11	-30%
O=C(Cc1cccnc1)N1CCCCN2[C@H](C1)[C@@H](c1ccc(/C=C/c3ccccc3)cc1)[C@@H]2CO	nt	nt	9	nt	nt
COC(=O)[C@H]1[C@H](CO)[C@H]2Cn3c(ccc(-c4ccccc4F)c3=O)[C@@H]1N2C(C)=O	nt	nt	-5	nt	nt
CCCCn1c(NS(=O)(=O)c2ccc(C)cc2)c(C(=O)OCC)c2nc3ccccc3nc21	0	-5	-1	16	nt
CCCCn1c(NC(=O)c2ccco2)c(C(=O)OCC)c2nc3ccccc3nc21	2	37	30*	-6	-14%
O=C(OC1CCN(CCCl)CC1)C(c1ccccc1)c1ccccc1	nt	nt	3	nt	nt
CCOC(=O)c1cc2c(cn1)[C@@H](CCO)NC2	nt	nt	55*	nt	-6%
COc1ccc(C#Cc2ccc([C@H]3[C@@H](CO)N4CCCCN(C(=O)Cc5cccnc5)C[C@H]34)cc2)cc1	nt	nt	0	nt	nt
COc1ccc(Cc2c(O)[nH]c(=O)[nH]c2=O)c(OC)c1	0	-5	15*	23	-4%
COc1cc2c(c(OC)c1OC)-c1ccc(O)c(=O)cc1[C@@H](N)CC2	nt	nt	58*	nt	-35%
COCCCn1c(N)c(C(=O)NCCC(C)C)c2nc3ccccc3nc21	-1	26	+	7	-2%

Screening results from PubChem BioAssay.
